Measured values as given in ChEMBL document CHEMBL4613310, “Glycans Meet Sphingolipids: Structure-Based Design of Glycan Containing Analogues of a Sphingosine Kinase Inhibitor” (2020).
Active and inactive are the calls of the source. The rule behind the calls is not given here.

Legend:
C2C12 [1] = test: (§1) Inhibition of TGFbeta1-induced fibrosis in mouse C2C12 cells assessed as reduction in alphaSMA protein expression level at 10 uM preincubated for 30 mins followed by TGFbeta1 addition and measured after 48 hrs by Western blot analysis relative to control; format: functional
Method in brief: (§2)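 C2C12 myoblasts were seeded to 80% confluence. Cells received 10 μM inhibitor and 5.0 ng/mL TGFβ1, with inhibitor exposure of 30 min or 2 h. α-SMA and SMα22 were detected by Western blot with specific antibodies. Bands were quantified by densitometry and normalized to β-actin. Results are fold change over untreated control, mean ± SD of three independent experiments. Two-way ANOVA with Bonferroni post hoc test.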

C2C12 [2] = test: Inhibition of TGFbeta1-induced fibrosis in mouse C2C12 cells assessed as reduction in SMalpha22 protein expression level at 10 uM preincubated for 2 hrs followed by TGFbeta1 addition and measured after 48 hrs by Western blot analysis; format: functional, cell-based; method in brief: as §2
C2C12 [3] = test: Inhibition of TGFbeta1-induced fibrosis in mouse C2C12 cells assessed as reduction in caveolin3 protein expression level preincubated for 2 hrs followed by TGFbeta1 addition and measured after 48 hrs by Western blot analysis relative to control; format: functional
C2C12 [4] = test: as §1, with “120” for “30”, “DAPI and rhodamine phalloidin staining based laser scanning confocal microscopic method” for “Western blot analysis”; format: functional
Method in brief: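 C2C12 cells were serum-starved for 24 h, preincubated 2 h with 10 μM inhibitor, then treated with 5.0 ng/mL TGFβ1 for 48 h. Confocal immunofluorescence used an anti-αSMA primary antibody with a fluorescein-conjugated anti-mouse secondary antibody. αSMA localization was assessed relative to F-actin microfilaments.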

C2C12 [5] = test: Inhibition of TGFbeta1-induced fibrosis in mouse C2C12 cells assessed as reduction in SMalpha22 protein expression level at 10 uM preincubated for 30 mins followed by TGFbeta1 addition and measured after 48 hrs by Western blot analysis; format: functional, cell-based; method in brief: as §2
C2C12 [6] = test: Inhibition of TGFbeta1-induced fibrosis in mouse C2C12 cells assessed as reduction in alphaSMA protein expression level at 10 uM preincubated for 30 mins followed by TGFbeta1 addition and measured after 48 hrs by Western blot analysis; format: functional, cell-based; method in brief: as §2
C2C12 [7] = test: Inhibition of TGFbeta1-induced fibrosis in mouse C2C12 cells preincubated for 2 hrs followed by TGFbeta1 addition and measured after 48 hrs by Western blot analysis relative to control

CC(=O)OC[C@H]1O[C@@H](OCc2ccc(COc3cc(C)cc(CS(=O)(=O)c4ccccc4)c3)cc2)[C@H](OC(C)=O)[C@@H](OC(C)=O)[C@@H]1OC(C)=O
inhibition at 10 µM (C2C12 [1]): 100%
inhibition (C2C12 [2]): Active
inhibition (INH) (C2C12 [3]): 100%
inhibition at 10 µM (C2C12 [4]): 100%
inhibition (C2C12 [5]): Active
inhibition (C2C12 [6]): Active

Cc1cc(CS(=O)(=O)c2ccccc2)cc(OCc2ccc(CO[C@@H]3O[C@H](CO)[C@@H](O)[C@H](O)[C@H]3O)cc2)c1
inhibition (INH) (C2C12 [7]): 100%
inhibition at 10 µM (C2C12 [4]): 100%
inhibition (C2C12 [5]): Active
inhibition (C2C12 [6]): Active

CC(=O)N[C@H]1[C@H](OCc2ccc(COc3cc(C)cc(CS(=O)(=O)c4ccccc4)c3)cc2)O[C@H](CO)[C@@H](O)[C@@H]1O
inhibition (C2C12 [6]): Active

Cc1cc(CS(=O)(=O)c2ccccc2)cc(OCc2ccc(CO[C@@H]3O[C@H](CO)[C@H](O)[C@H](O)[C@H]3O)cc2)c1
inhibition (C2C12 [5]): inactive
inhibition (C2C12 [6]): inactive

Cc1cc(CS(=O)(=O)c2ccccc2)cc(OCc2ccc(CN3CCC[C@@H]3CO)cc2)c1
inhibition at 10 µM (C2C12 [4]): 100%
inhibition (C2C12 [5]): Active
inhibition (C2C12 [6]): Active
